The record followed here is ChEMBL document CHEMBL2311462, “Design, synthesis, and functional evaluation of leukocyte function associated antigen-1 antagonists in early and late stages of cancer development” (J Med Chem, 2013).

Test [1] concerns the target T1, Integrin alpha-L (Mus musculus) (UniProt P24063).
T1 sequence (whole entry): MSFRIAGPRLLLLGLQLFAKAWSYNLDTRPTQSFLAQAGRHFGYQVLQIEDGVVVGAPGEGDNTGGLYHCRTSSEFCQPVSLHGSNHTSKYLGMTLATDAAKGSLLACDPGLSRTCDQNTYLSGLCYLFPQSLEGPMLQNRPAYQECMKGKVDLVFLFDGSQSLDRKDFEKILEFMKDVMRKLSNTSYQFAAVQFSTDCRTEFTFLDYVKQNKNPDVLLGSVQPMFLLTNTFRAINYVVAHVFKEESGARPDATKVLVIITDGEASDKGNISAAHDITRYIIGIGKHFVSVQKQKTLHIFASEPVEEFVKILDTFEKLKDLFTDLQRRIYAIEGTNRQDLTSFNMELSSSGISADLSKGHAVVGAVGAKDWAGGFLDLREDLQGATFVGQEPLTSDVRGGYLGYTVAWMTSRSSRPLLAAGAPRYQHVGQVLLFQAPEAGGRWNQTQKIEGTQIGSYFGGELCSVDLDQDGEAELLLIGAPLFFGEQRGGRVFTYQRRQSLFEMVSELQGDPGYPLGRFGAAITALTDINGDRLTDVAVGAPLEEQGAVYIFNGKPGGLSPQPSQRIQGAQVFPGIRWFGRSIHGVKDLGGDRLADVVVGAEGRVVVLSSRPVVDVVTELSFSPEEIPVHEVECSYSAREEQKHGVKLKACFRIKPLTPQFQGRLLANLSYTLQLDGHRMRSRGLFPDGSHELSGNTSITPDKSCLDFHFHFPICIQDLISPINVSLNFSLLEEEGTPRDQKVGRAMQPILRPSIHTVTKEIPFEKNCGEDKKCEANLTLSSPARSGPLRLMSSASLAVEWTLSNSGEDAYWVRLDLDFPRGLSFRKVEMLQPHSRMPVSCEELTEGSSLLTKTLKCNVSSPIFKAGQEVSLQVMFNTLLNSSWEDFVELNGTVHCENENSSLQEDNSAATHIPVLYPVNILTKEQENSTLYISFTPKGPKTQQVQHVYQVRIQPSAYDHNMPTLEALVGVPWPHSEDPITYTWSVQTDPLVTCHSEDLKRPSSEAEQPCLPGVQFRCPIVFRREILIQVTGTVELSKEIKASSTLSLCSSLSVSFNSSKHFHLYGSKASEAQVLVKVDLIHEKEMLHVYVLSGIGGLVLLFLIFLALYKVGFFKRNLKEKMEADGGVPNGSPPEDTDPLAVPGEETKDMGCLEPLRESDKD
Description: Inhibition of LFA-1/ICAM-1 interaction in mouse CT26 cells assessed as PMA-induced adhesion to ICAM-1 expressing HSE cells at 20 ug/ 5 x 10^5 cells by fluorometric microplate reader analysis. The format is cell-based. The gist of the method: (§1)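 CT26-CC or Lim51b-CC cells were stimulated with PMA and preincubated for 30 min with compound or anti-LFA-1 antibody. Adhesion to hepatic sinusoidal endothelial cells was then quantified using a previously validated in vitro bioassay. Significance was assessed by ANOVA with Bonferroni post hoc test.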

The target of test [2] is T2, Integrin alpha-L (Homo sapiens) (UniProt P20701).
T2 sequence (whole entry): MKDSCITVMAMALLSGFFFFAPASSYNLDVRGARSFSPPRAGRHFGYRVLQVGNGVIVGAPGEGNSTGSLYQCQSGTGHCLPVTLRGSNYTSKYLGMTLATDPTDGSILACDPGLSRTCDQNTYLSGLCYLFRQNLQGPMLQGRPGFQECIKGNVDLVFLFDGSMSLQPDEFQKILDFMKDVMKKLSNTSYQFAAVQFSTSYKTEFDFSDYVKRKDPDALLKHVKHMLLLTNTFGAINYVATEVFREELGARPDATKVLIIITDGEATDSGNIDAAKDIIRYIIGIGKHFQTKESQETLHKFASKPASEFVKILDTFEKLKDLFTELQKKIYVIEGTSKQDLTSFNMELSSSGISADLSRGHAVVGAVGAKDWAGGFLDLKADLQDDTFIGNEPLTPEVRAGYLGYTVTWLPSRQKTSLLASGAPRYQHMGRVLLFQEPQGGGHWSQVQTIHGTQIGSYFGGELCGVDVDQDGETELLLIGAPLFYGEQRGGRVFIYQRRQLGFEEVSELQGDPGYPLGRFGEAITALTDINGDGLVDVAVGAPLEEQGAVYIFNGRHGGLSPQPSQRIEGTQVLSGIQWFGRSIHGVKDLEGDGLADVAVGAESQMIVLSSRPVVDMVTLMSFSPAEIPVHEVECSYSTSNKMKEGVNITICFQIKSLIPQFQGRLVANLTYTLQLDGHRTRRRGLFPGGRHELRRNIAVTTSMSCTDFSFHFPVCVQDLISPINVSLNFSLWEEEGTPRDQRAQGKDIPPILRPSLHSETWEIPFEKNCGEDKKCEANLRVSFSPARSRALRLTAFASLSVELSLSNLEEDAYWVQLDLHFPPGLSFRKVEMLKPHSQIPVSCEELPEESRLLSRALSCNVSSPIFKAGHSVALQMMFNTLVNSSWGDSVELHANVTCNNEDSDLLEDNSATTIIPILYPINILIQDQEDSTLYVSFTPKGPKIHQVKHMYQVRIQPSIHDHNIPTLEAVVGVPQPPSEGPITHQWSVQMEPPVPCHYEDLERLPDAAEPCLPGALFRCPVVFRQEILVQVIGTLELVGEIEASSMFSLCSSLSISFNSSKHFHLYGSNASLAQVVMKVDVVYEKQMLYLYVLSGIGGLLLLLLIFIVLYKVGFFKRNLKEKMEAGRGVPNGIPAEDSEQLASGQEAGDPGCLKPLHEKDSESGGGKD
The test can be described thus: Inhibition of LFA-1/ICAM-1 interaction in human peripheral blood leukocytes assessed as reduction on PMA-induced adhesion to immobilized human recombinant ICAM-1 at 20 ug/ 5 x 10^5 cells after 30 mins by fluorescence assay. It counts as cell-based. The gist of the method:
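Human peripheral blood leukocytes were stimulated with PMA and preincubated with compound. Adhesion to immobilized recombinant human ICAM-1, a commercial form containing all five extracellular domains, was then quantified. Significance was assessed by ANOVA with Bonferroni post hoc test.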

In test [3] the test system is CT26. The test can be described thus: Antitumor activity against mouse CT26 cells allografted in BALB/c mouse assessed as decrease in tumor volume at 2.5 mg/kg, sc measured on day 15 relative to control. The format is functional. Further details: scale not given: the % may be the effect or the level left. The settings on record: route subcutaneous. The essentials:
(§2)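 BALB/c mice were injected subcutaneously with 5 × 10⁵ CT26-CC cells. Compound/PAMAM G3.5 was then given as daily subcutaneous injections at 2.5 mg/kg. Primary tumors were removed on day 15 and their volume was measured. Ki67 was scored by immunohistochemistry as the percentage of positive tumor cells across 10 random fields. Significance was assessed by ANOVA with a post hoc test.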

For test [4], the system named is CT26. Description: Antitumor activity against mouse CT26 cells allografted in BALB/c mouse assessed as decrease in expression level of protein Ki67 at 2.5 mg/kg, sc measured on day 15 relative to control. It counts as functional. Further details: scale not given: the % may be the effect or the level left. As to conditions: route subcutaneous. The essentials: as §2

Test [5] deals with Integrin alpha-2 (Homo sapiens) (UniProt P17301). The test can be described thus: Binding affinity to integrin alpha2 I-domain (unknown origin).
Sequence of Integrin alpha-2 (Homo sapiens) (P17301 whole entry): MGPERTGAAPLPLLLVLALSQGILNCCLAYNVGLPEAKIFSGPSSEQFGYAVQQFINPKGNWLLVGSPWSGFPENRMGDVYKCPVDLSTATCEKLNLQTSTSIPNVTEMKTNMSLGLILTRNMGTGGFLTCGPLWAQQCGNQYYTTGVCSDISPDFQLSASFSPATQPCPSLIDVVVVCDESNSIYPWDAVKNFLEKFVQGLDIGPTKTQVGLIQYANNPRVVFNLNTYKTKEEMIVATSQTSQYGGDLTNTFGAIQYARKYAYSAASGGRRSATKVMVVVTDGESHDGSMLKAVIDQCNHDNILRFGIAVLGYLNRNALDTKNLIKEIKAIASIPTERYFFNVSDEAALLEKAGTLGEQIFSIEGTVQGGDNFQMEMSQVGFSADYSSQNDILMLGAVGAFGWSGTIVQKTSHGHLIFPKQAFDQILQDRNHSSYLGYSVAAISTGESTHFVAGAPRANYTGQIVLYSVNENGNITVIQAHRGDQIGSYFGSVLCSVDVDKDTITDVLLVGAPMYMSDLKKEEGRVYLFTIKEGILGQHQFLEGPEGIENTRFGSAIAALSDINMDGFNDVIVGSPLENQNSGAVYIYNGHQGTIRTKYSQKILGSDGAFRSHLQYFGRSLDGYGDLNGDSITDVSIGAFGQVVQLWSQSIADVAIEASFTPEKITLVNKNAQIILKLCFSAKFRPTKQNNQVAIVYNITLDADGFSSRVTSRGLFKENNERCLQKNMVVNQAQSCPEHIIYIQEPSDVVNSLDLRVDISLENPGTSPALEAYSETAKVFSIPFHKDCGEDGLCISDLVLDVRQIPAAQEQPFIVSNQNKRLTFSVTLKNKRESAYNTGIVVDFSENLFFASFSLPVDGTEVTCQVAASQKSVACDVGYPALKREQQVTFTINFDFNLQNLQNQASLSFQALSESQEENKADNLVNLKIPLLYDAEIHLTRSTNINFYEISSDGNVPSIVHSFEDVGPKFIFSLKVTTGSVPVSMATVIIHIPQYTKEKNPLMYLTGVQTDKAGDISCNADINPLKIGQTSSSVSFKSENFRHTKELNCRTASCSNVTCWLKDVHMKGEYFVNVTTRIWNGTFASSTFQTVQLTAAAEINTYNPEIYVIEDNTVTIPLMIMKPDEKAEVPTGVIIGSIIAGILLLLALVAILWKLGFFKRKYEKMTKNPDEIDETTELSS
The species named for test [6] is Homo sapiens. Description: Binding affinity to protein G B1-domain (unknown origin).
Test [7] has as its target T3, Integrin alpha-L (Homo sapiens, UniProt P20701).
T3 sequence (P20701 whole entry): T2 sequence (whole entry)
Description: Binding affinity to I-domain of human integrin alphaL (amino acid residues 128 to 307) plus initial methionine expressed in Escherichia coli by NMR spectroscopy.

The target in test [8] is T1, Integrin alpha-L (Mus musculus). The test can be described thus: Inhibition of LFA-1/ICAM-1 interaction in mouse Lim51b cells assessed as PMA-induced adhesion to ICAM-1 expressing HSE cells at 20 ug/ 5 x 10^5 cells after 30 mins by fluorometric microplate reader analysis. It counts as cell-based. The gist of the method:
as §1

The subject of test [9] is CT26. The test can be described thus: Antimetastatic activity against mouse CT26 cells allografted in BALB/c mouse assessed as reduction in metastasis density at 10 ug/ml preincubated for 30 mins prior to inoculation measured on day 14 relative to control. The format is functional. The gist of the method: (§3)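 Male BALB/c mice, 6–8 weeks old and anesthetized (n = 10 per group; three independent experiments), received an intrasplenic injection of 1.5 × 10⁵ viable CT26-CC cells in 0.1 mL Hank's balanced salt solution. Mice were killed on day 14. Densitometric and stereological image analysis gave metastases per 100 mm³ liver (fifteen sections per liver) and the percentage of liver volume occupied.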

Test [10] has as its system B16. Description: Inhibition of VEGF production in mouse B16 M cells at 10 ug/ml preincubated for 30 mins prior to H2O2 addition measured after 2 hrs by ELISA. The format is functional, cell-based.
A short description of test [11]: Binding affinity to I-domain of human integrin alphaL (amino acid residues 128 to 307) plus initial methionine K287C/K294C mutant expressed in BL21 cells by NMR spectroscopy. It counts as cell-based.
Test [12] relates to BL21. Description: Inhibition of I-domain of human integrin alphaL (amino acid residues 128 to 307) plus initial methionine K287C/K294C mutant-ICAM1 interaction expressed in BL21 cells after 4 hrs by NMR analysis.
The test system of test [13] is CT26. Description: Antimetastatic activity against mouse CT26 cells allografted in BALB/c mouse assessed as decrease in cancer cell volume in liver at 10 ug/ml preincubated for 30 mins prior to inoculation measured on day 14 relative to control. It counts as functional. The essentials: as §3
The subject of test [14] is B16. Description: Inhibition of VEGF production in mouse B16 M cells at 10 ug/ml preincubated for 30 mins prior to ICAM addition measured after 2 hrs by ELISA. The format is functional, cell-based. For orientation: ELISA stands for enzyme-linked immunosorbent assay.
The subject of test [15] is B16M. The test can be described thus: Inhibition of VLA-4/VCAM-1 interaction in mouse B16M cells assessed as PMA-induced adhesion to immobilized VCAM-1 at 25 ug/ 5 x 10^5 cells after 30 mins by microplate reader analysis. It counts as cell-based.

SMILES strings stand for the structures. pKd: −log10 of the molar value. Calls of active or inactive are those of the source. No cut-off for these calls is given here.

For `CC[C@H](C)[C@H](OCc1ccccc1)[C@H]1[C@H]([N+](=O)[O-])[C@H](c2ccccc2)N[C@]1(C)C(=O)NCCCCCC(=O)O`, the inhibition entry in [1] was “Active”.
With `CC[C@H](C)[C@H](OCc1ccccc1)[C@H]1[C@H]([N+](=O)[O-])[C@H](c2ccccc2)N[C@@H]1C(=O)NCCCCCC(=O)O`, the inhibition entry in test [1] and in test [2] was “Active” each time. Further, the figures for the Activity in test [3] and in test [4] were 85% and 40%, respectively.
In the case of `CC[C@H](C)[C@H](OCc1ccccc1)[C@H]1[C@H]([N+](=O)[O-])[C@H](c2ccccc2)N(C(=O)CN)[C@]1(C)C(=O)NCCC(=O)O`, the inhibition result in test [1] is “Active”. Further, the results for the Activity in test [3] and in test [4] were 77% and 40%, respectively.
Turning to `CC[C@H](C)C(=O)O[C@H]1C[C@@H](C)C=C2C=C[C@H](C)[C@H](CC[C@@H]3C[C@@H](O)CC(=O)O3)[C@H]21`, the outcome in test [5] was inactive.
As to `CC[C@H](C)[C@H](OCc1ccccc1)[C@H]1[C@H]([N+](=O)[O-])[C@H](c2ccccc2)N[C@]1(C)C(=O)NCCCCC(=O)O`, in [1], the inhibition entry was “Active”.
`CC[C@H](C)[C@H](OCc1ccccc1)[C@H]1[C@H]([N+](=O)[O-])[C@H](c2ccccc2)N[C@]1(C)C(=O)NCCCC(=O)O`: the inhibition result in test [1] is “Active”. In addition, the result in [5] and in test [6] was inactive. Moreover, in [7], the negative logarithm of the Kd (pKd) is 5.13.
For `CC[C@H](C)[C@H](OCc1ccccc1)[C@H]1[C@H]([N+](=O)[O-])[C@H](c2ccccc2)N[C@@H]1C(=O)NCCCCC(=O)O`, the inhibition result in [1] was “Active”.
Consider `CC[C@H](C)[C@H](OCc1ccccc1)[C@H]1[C@H]([N+](=O)[O-])[C@H](c2ccccc2)N[C@@H]1C(=O)NCC(=O)O`, for which, in test [1], the inhibition result is “inactive”.
On the same count and under the same terms, the value for `CC[C@H](C)[C@H](OCc1ccccc1F)[C@H]1[C@H]([N+](=O)[O-])[C@H](c2ccsc2)N[C@@H]1C(=O)NCCC(=O)O` was “inactive”; that for `CC[C@H](C)[C@H](OCc1ccccc1)[C@H]1[C@H]([N+](=O)[O-])[C@H](c2ccccc2)N[C@@H]1C(=O)NCCCC(=O)O` was “Active”.
As to `CC[C@H](C)[C@H](OCc1ccccc1)[C@H]1[C@H]([N+](=O)[O-])[C@H](c2ccccc2)N[C@@H]1C(=O)NCCC(=O)O`, the inhibition result in test [1] and in test [8] was “Active” in each case.
In the case of `CC[C@H](C)[C@H](OCc1ccccc1)[C@H]1[C@H]([N+](=O)[O-])[C@H](c2ccccc2)N[C@]1(C)C(=O)NCCC(=O)O`, the inhibition entry in [1], in test [10], in test [8], in test [2] and in [14] was “Active” in each case. For the same compound, the “fold change (FC)” value in test [9] and in test [13] was 25 each time. Further, the results for the pKd in test [7] and in [11] were 5.00 and 4.09, respectively. For the same compound, the inhibition result in test [12] and in [15] was “inactive” each time.

The pKd is −log10 of the Kd, conventionally taken in molar units.
